Results as given in ChEMBL document CHEMBL1138796, “Novel 5-HT7 receptor inverse agonists. Synthesis and molecular modeling of arylpiperazine- and 1,2,3,4-tetrahydroisoquinoline-based arylsulfonamides” (J Med Chem, 2004).
“And” between values parts separate entries of the source, which are not always exact repeats. Equal values may be shown once.

What was measured:
[1] = Partition coefficient (logP); format: physicochemical; conditions: octanol/water
[2] = target: 5-hydroxytryptamine receptor 7 (Rattus norvegicus, UniProt P32305); test: Binding affinity towards rat 5-HT7 receptor expressed in HEK cells; format: cell-based, HEK293
Sequence of 5-hydroxytryptamine receptor 7 (P32305 whole entry): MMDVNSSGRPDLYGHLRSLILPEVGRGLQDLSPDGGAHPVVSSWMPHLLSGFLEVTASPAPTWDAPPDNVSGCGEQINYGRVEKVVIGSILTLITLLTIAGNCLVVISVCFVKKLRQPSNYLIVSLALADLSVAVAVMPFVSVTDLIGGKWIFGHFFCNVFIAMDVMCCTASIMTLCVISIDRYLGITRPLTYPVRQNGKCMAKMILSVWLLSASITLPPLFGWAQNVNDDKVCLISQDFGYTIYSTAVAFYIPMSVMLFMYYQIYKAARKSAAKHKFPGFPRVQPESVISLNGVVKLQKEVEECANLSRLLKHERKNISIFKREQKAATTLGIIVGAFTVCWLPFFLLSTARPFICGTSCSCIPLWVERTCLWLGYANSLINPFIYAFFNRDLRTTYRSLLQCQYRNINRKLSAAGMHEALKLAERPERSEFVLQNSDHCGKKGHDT
In short: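 Membranes of HEK cells expressing rat 5-HT7, resuspended in 50 mM Tris HCl pH 7.4 with 0.5 mM EDTA, 10 mM MgSO4, 2 mM CaCl2, 10 µM pargyline, 0.1% ascorbic acid; 20 µg protein with 0.3 nM [3H]5-CT, 2 h at room temperature; nonspecific binding with 10 µM 5-HT; filtration, scintillation counting; IC50 by log regression, Ki via Cheng-Prusoff.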

[3] = pKa; format: physicochemical
[4] = target: 5-hydroxytryptamine receptor 7 (Rattus norvegicus) (UniProt P32305); test: Effect on basal adenylate cyclase activity relative to potency of methiothepin using rat 5-HT7 receptor expressed in HEK cells; format: cell-based; conditions: HEK293
Sequence of 5-hydroxytryptamine receptor 7 (Rattus norvegicus) (P32305 whole entry): as above

Row | logP ([1]; read-out: logP) | Ki [2] | pKa [3] | cAMP [4] | logP [1] | SMILES
1 | 3 | 520 nM | 7 | -61% |  | COc1ccc2c(c1)CCN(CCCNS(=O)(=O)c1ccc(C)cc1)C2
2 | 3.1 | 54 nM | 7.4 | -93% |  | CCN(CCCN1CCc2cc(OC)ccc2C1)S(=O)(=O)c1ccccc1
3 | 3.4 |  | 8.1 | -100% |  | CSc1ccc2c(c1)[C@@H](N1CCN(C)CC1)Cc1ccccc1S2
4 | 1.6 | 1180 nM and 1100 nM | 8.6 |  | 1.6 | COc1ccc2c(c1)N(CCN(C)C)CCO2
5 |  | 19 nM |  | -93% |  | CCN(CCCN1CCN(c2ccccc2OC)CC1)S(=O)(=O)c1ccc(C)cc1
6 | 2.1 | 100 nM | 7.5 | -35% |  | COc1ccc(S(=O)(=O)NCCCN2CCN(c3ccccc3OC)CC2)cc1
7 | 4.3 | 19 nM | 7.4 | -91% |  | CCN(CCCN1CCc2cc(OC)ccc2C1)S(=O)(=O)c1cccc2ccccc12
8 | 3.8 | 11 nM | 7.4 | -95% |  | CCN(CCCN1CCc2cc(OC)ccc2C1)S(=O)(=O)c1ccc(C)cc1
9 | 2.2 | 75 nM | 7.4 | -66% |  | COc1ccccc1N1CCN(CCNS(=O)(=O)c2ccc(C)cc2)CC1
10 | 2.5 | 1200 nM | 7 | -84% |  | COc1ccc(S(=O)(=O)NCCCN2CCc3cc(OC)ccc3C2)cc1

The next lines start with the compound.

Row | SMILES | logP ([1]; read-out: logP) | Ki [2] | pKa [3] | cAMP [4] | logP [1]
11 | CC1CCN(CC[C@H]2CCCN2S(=O)(=O)c2cccc(O)c2)CC1 | 2.7 | 1 nM | 10.4 |  | 
12 | CCN(CCCN1CCc2cc(OC)ccc2C1)S(=O)(=O)c1ccc(OC)cc1 | 3.3 | 29 nM | 7.4 | -94% | 
13 | CC1CCN(CC[C@H]2CCCN2S(=O)(=O)c2cccc3ccccc23)CC1 | 4.2 | 10 nM | 10.4 |  | 
14 | Cc1cccc(S(=O)(=O)N2CCC[C@@H]2CCN2CCC(C)CC2)c1 [SB-258741] | 3.7 | 3 nM | 10.4 |  | 
15 | COc1ccc2c(c1)c(CCN(C)C)cn2C | 2.7 | 1180 nM | 9.2 | -7% | 
16 | COc1ccc2[nH]cc(C3=CCN(Cc4ccccc4)CC3)c2c1 | 4.3 | 1100 nM | 7.7 | -65% | 
17 | COc1ccc2c(c1)CCN(CCCNS(=O)(=O)c1ccccc1)C2 | 2.3 | 75 nM | 7 | -36% | 
18 | COc1ccc2c(c1)CCN(CCCNS(=O)(=O)c1cccc3ccccc13)C2 | 3.6 | 360 nM | 7 | -104% | 
19 | COc1ccccc1N1CCN(CCCNS(=O)(=O)c2ccc(C)cc2)CC1 | 2.6 | 52 nM | 7.5 | -20% | 
